This note sets out measurements from ChEMBL document CHEMBL4480436, “Lead optimization of selective tubulin inhibitors as anti-trypanosomal agents” (Bioorg Med Chem, 2019).

Data set [1] deals with RAW264.7. Briefly: Cytotoxicity against mouse RAW264.7 cells after 48 hrs by MTT assay. In kind it is cell-based. The conditions noted are these: RAW264.7, 48 h. A digest of the protocol: (§1)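 Cells kept in RPMI1640 with 10% heat-inactivated FBS, 2 mM L-glutamine, 1 mM pyruvate, pen-strep, 37 °C, 5% CO2. 3000 cells/well seeded 24 h, then exposed to graded concentrations (DMSO ≤0.1% final) for 48 h. Then 0.5 mg/mL MTT 3 h at 37 °C, DMSO solubilization, absorbance 570 nm. Quadruplicate data fitted to dose–response curves for IC50.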

The nature of data set [2]: Selectivity index, ratio of IC50 for mouse RAW264.7 cells to IC50 for Trypanosoma brucei brucei Lister 427. In kind it is toxicity. Conditions: read-out: Ratio IC50. A digest of the protocol: (§2)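 Ratio of mammalian MTT IC50 (48 h) to T. brucei MTS IC50 (48 h), both from quadruplicate dose–response fits.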
Data set [3] concerns HEK293. Briefly: Cytotoxicity against HEK293 cells after 48 hrs by MTT assay. In kind it is cell-based. Conditions: Homo sapiens, HEK293, 48 h. A digest of the protocol:
as §1
A general note: Formazan colour is commonly taken as a measure of viable cells.

The subject of data set [4] is Trypanosoma brucei brucei. The data set is described as follows: Antiparasitic activity against Trypanosoma brucei brucei Lister 427 assessed as reduction in parasite viability after 48 hrs by MTS assay. In kind it is functional, organism-based. The conditions noted are these: Lister 427, 48 h. A digest of the protocol: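 Bloodstream-form Lister 427 grown in HMI-9 with 10% FBS, 37 °C, 7.5% CO2. 5000 cells/well exposed to graded concentrations with 0.1% DMSO for 48 h at 37 °C. MTS/PMS reagent then added, 3 h at 37 °C, formazan read at 490 nm. Quadruplicate data normalized and fitted to dose–response curves for IC50 (Mean ± S.D.).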

Data set [5] is described as follows: Selectivity index, ratio of IC50 for HEK293 cells to IC50 for Trypanosoma brucei brucei Lister 427. In kind it is toxicity. The conditions noted are these: human, read-out: Ratio IC50. A digest of the protocol:
as §2

For `CS(=O)(=O)Nc1ccc(NC(=O)c2cc(C(F)(F)F)cc(C(F)(F)F)c2)cc1F`, the values for the IC50 in data set [1], in data set [3] and in data set [4] were 125 µM, greater than 250 µM and 23.7 µM, respectively. Also, the selectivity ratio was 5 in data set [2] and greater than 11 in data set [5].

As to `CCS(=O)(=O)Nc1ccc(NC(=O)c2ccc(Cl)c([N+](=O)[O-])c2)cc1F`, the IC50 (as a rule, the concentration that inhibits the measured activity by half) in data set [1] is 198 µM; in data set [3] it was 83.7 µM; in data set [4], 8.39 µM. The results for the selectivity ratio in data set [2] and in data set [5] were 24 and 10, respectively.

`CS(=O)(=O)Nc1ccc(NC(=O)c2ccc(Cl)c([N+](=O)[O-])c2)cc1F`: the IC50 is 102 µM in data set [1], 23.1 µM in data set [3] and greater than 62.5 µM in data set [4]. Further, the selectivity ratio in data set [2] is less than 2; in data set [5] it was less than 1.

As for `COc1cc(NC(=O)c2ccc(Cl)c([N+](=O)[O-])c2)ccc1NS(C)(=O)=O`, the half-inhibitory concentration (IC50) was greater than 250 µM in data set [1], 164 µM in data set [3] and greater than 62.5 µM in data set [4]. Also, the selectivity ratio in data set [5] was less than 3.

Turning to `COc1cc(NC(=O)c2cc(C(F)(F)F)cc(C(F)(F)F)c2)ccc1NS(=O)(=O)C(F)(F)F`, the 50% inhibitory concentration (IC50) in data set [1] is greater than 250 µM; in data set [3], greater than 250 µM; in data set [4], greater than 62.5 µM.

On to `O=C(Nc1ccc(NS(=O)(=O)C(F)(F)F)c(Cl)c1)c1cccc(C(F)(F)F)c1`, for which the IC50 is 55.8 µM in data set [1], 210 µM in data set [3] and greater than 62.5 µM in data set [4]. Also, the selectivity ratio was less than 1 in data set [2] and less than 4 in data set [5].

As to `CCS(=O)(=O)Nc1ccc(NC(=O)c2ccc(Cl)cc2)cc1F`, the IC50 in data set [1] is 152 µM; in data set [3], 53.4 µM; in data set [4], greater than 62.5 µM. In addition, the selectivity ratio in data set [2] was less than 3; in data set [5], less than 1.

As to `CCS(=O)(=O)Nc1ccc(NC(=O)c2ccc(C#N)cc2)cc1Cl`, the IC50 in data set [1] was 226 µM; in data set [3], greater than 250 µM; in data set [4], 38 µM. The values for the selectivity ratio in data set [2] and in data set [5] were 6 and greater than 7, respectively.

On to `Cc1cc(NC(=O)c2ccc(Cl)cc2)ccc1NS(C)(=O)=O`, for which the half-maximal inhibitory concentration (IC50) was 69 µM in data set [1], 50.3 µM in data set [3] and greater than 62.5 µM in data set [4]. The values for the selectivity ratio in data set [2] and in data set [5] were less than 2 and less than 1, respectively.

For the molecule `CCS(=O)(=O)Nc1ccc(NC(=O)c2ccc(Cl)cc2)cc1OC`, the IC50 was 60.1 µM in data set [1], greater than 250 µM in data set [3] and greater than 62.5 µM in data set [4]. Further, the selectivity ratio in data set [2] was less than 1.

In the case of `O=C(Nc1ccc(NS(=O)(=O)C(F)(F)F)c(F)c1)c1cccc(C(F)(F)F)c1`, the IC50 in data set [1] is 34.4 µM; in data set [3], 152 µM; in data set [4] it was 47.4 µM. Besides, the selectivity ratio in data set [2] came out at 1; in data set [5] it was 3.

For the molecule `CCS(=O)(=O)Nc1ccc(NC(=O)c2cc(C(F)(F)F)cc(C(F)(F)F)c2)cc1C`, the IC50 came out at 124 µM in data set [1], 126 µM in data set [3] and 12.5 µM in data set [4]. Moreover, the selectivity ratio in data set [2] and in data set [5] was 10 throughout.

On to `CCS(=O)(=O)Nc1ccc(NC(=O)c2cccc(C(F)(F)F)c2)cc1OC`, for which the figures for the IC50 in data set [1], in data set [3] and in data set [4] were 84.8 µM, greater than 250 µM and 35.7 µM, respectively. In addition, the selectivity ratio was 2 in data set [2] and greater than 7 in data set [5].

Take `CCS(=O)(=O)Nc1ccc(NC(=O)c2cccc(C(F)(F)F)c2)cc1C`: the IC50 in data set [1] worked out at 114 µM; in data set [3], 210 µM; in data set [4], 35.3 µM. In addition, the values for the selectivity ratio in data set [2] and in data set [5] were 3 and 6, respectively.

On to `O=C(Nc1ccc(NS(=O)(=O)C(F)(F)F)c(Cl)c1)c1ccc(Cl)c([N+](=O)[O-])c1`, for which the results for the IC50 in data set [1], in data set [3] and in data set [4] were 31.7 µM, 228 µM and 47.6 µM, respectively. Moreover, the figures for the selectivity ratio in data set [2] and in data set [5] were 1 and 5, respectively.

As to `CS(=O)(=O)Nc1ccc(NC(=O)c2ccc(Cl)cc2)cc1Cl`, the IC50 in data set [1] was 79.9 µM; in data set [3], 167 µM; in data set [4] it was greater than 62.5 µM. Also, the selectivity ratio in data set [2] was less than 2; in data set [5], less than 3.

As for `CCS(=O)(=O)Nc1ccc(NC(=O)c2ccc(Cl)c([N+](=O)[O-])c2)cc1Cl`, the figures for the IC50 in data set [1], in data set [3] and in data set [4] were 125 µM, 63.8 µM and 2.21 µM, respectively. The selectivity ratio in data set [2] worked out at 57; in data set [5], 29.

With `Cc1cc(NC(=O)c2cccc(C(F)(F)F)c2)ccc1NS(C)(=O)=O`, the 50% inhibitory concentration (IC50) in data set [1] came out at 110 µM; in data set [3], 194 µM; in data set [4], 16.7 µM. Further, the results for the selectivity ratio in data set [2] and in data set [5] were 7 and 12, respectively.

In the case of `CCS(=O)(=O)Nc1ccc(NC(=O)c2cc(C(F)(F)F)cc(C(F)(F)F)c2)cc1OC`, the half-inhibitory concentration (IC50) in data set [1] is greater than 250 µM; in data set [3], greater than 250 µM; in data set [4], 11.6 µM. In addition, the selectivity ratio in data set [2] and in data set [5] was greater than 22 throughout.

With `N#Cc1ccc(C(=O)Nc2ccc(NS(=O)(=O)C(F)(F)F)c(Cl)c2)cc1`, the IC50 was greater than 250 µM in data set [1], greater than 250 µM in data set [3] and 11 µM in data set [4]. The selectivity ratio in data set [2] and in data set [5] was greater than 23 each time.

As to `O=C(Nc1ccc(NS(=O)(=O)C(F)(F)F)c(F)c1)c1cc(C(F)(F)F)cc(C(F)(F)F)c1`, the half-inhibitory concentration (IC50) in data set [1] is 112 µM; in data set [3], 164 µM; in data set [4], 9.39 µM. Besides, the selectivity ratio in data set [2] amounted to 12; in data set [5], 17.

For the molecule `CS(=O)(=O)Nc1ccc(NC(=O)c2ccc(C#N)cc2)cc1F`, the IC50 in data set [1] was greater than 250 µM; in data set [3], greater than 250 µM; in data set [4], greater than 62.5 µM.

Regarding `CCS(=O)(=O)Nc1ccc(NC(=O)c2cccc(C(F)(F)F)c2)cc1Cl`, the half-inhibitory concentration (IC50) amounted to 62.4 µM in data set [1], 159 µM in data set [3] and 7.81 µM in data set [4]. Moreover, the selectivity ratio in data set [2] turned out to be 8; in data set [5], 20.

As to `CS(=O)(=O)Nc1ccc(NC(=O)c2cccc(C(F)(F)F)c2)cc1F`, the IC50 in data set [1] was 32.3 µM; in data set [3] it was greater than 250 µM; in data set [4] it was greater than 62.5 µM. Moreover, the selectivity ratio in data set [2] is less than 1.

For the molecule `COc1cc(NC(=O)c2cccc(C(F)(F)F)c2)ccc1NS(=O)(=O)C(F)(F)F`, the IC50 was 75.2 µM in data set [1], greater than 250 µM in data set [3] and 43 µM in data set [4]. Further, the selectivity ratio in data set [2] is 2; in data set [5], greater than 6.

In the case of `Cc1cc(NC(=O)c2ccc(Cl)c([N+](=O)[O-])c2)ccc1NS(=O)(=O)C(F)(F)F`, the half-maximal inhibitory concentration (IC50) in data set [1] was 89.8 µM; in data set [3] it was greater than 250 µM; in data set [4] it was greater than 62.5 µM. The selectivity ratio in data set [2] was less than 2.

Regarding `CCS(=O)(=O)Nc1ccc(NC(=O)c2cc(C(F)(F)F)cc(C(F)(F)F)c2)cc1F`, the IC50 in data set [1] was greater than 250 µM; in data set [3], greater than 250 µM; in data set [4], 8.78 µM. Besides, the selectivity ratio in data set [2] and in data set [5] was greater than 28 each time.

`COc1cc(NC(=O)c2ccc(Cl)cc2)ccc1NS(C)(=O)=O`: the concentration for half-maximal inhibition (IC50) in data set [1] was 70 µM; in data set [3], greater than 250 µM; in data set [4], greater than 62.5 µM. In data set [2], the selectivity ratio was less than 2.

Regarding `CS(=O)(=O)Nc1ccc(NC(=O)c2cccc(C(F)(F)F)c2)cc1Cl`, the concentration for half-maximal inhibition (IC50) is greater than 250 µM in data set [1], greater than 250 µM in data set [3] and greater than 62.5 µM in data set [4].

On to `COc1cc(NC(=O)c2cc(C(F)(F)F)cc(C(F)(F)F)c2)ccc1NS(C)(=O)=O`, for which the IC50 in data set [1] was greater than 250 µM; in data set [3], 42 µM; in data set [4], greater than 62.5 µM. Besides, in data set [5], the selectivity ratio is less than 1.

For `COc1cc(NC(=O)c2ccc(C#N)cc2)ccc1NS(C)(=O)=O`, the values for the IC50 in data set [1], in data set [3] and in data set [4] were greater than 250 µM, greater than 250 µM and greater than 62.5 µM, respectively.

Regarding `CS(=O)(=O)Nc1ccc(NC(=O)c2ccc(C#N)cc2)cc1Cl`, the IC50 in data set [1] is greater than 250 µM; in data set [3], greater than 250 µM; in data set [4], greater than 62.5 µM.

`CCS(=O)(=O)Nc1ccc(NC(=O)c2ccc(C#N)cc2)cc1C`: the IC50 in data set [1] was 109 µM; in data set [3], greater than 250 µM; in data set [4], greater than 62.5 µM. Moreover, the selectivity ratio in data set [2] is less than 2.

As to `Cc1cc(NC(=O)c2ccc(C#N)cc2)ccc1NS(=O)(=O)C(F)(F)F`, the IC50 is 135 µM in data set [1], greater than 250 µM in data set [3] and greater than 62.5 µM in data set [4]. Further, the selectivity ratio in data set [2] was less than 3.

For the molecule `COc1cc(NC(=O)c2cccc(C(F)(F)F)c2)ccc1NS(C)(=O)=O`, the IC50 in data set [1] is 84.8 µM; in data set [3], greater than 250 µM; in data set [4], greater than 62.5 µM. Also, the selectivity ratio in data set [2] was less than 2.

Take `CCS(=O)(=O)Nc1ccc(NC(=O)c2ccc(C#N)cc2)cc1OC`: the 50% inhibitory concentration (IC50) in data set [1] is 66.4 µM; in data set [3], greater than 250 µM; in data set [4] it was greater than 62.5 µM. For the same molecule, the selectivity ratio in data set [2] is less than 2.

As to `Cc1cc(NC(=O)c2ccc(Cl)cc2)ccc1NS(=O)(=O)C(F)(F)F`, the selectivity ratio in data set [2] was determined as 1; in data set [5] it was 5. Also, the results for the half-maximal inhibitory concentration (IC50) in data set [3] and in data set [4] were 200 µM and 37.2 µM, respectively.
